The source made the active and inactive calls. No cut-off for these calls is given here.
Columns and labels:
[1] = system: Mus musculus; test: Inhibition of seizures induced in mice by a convulsant dose of up to 100 mg/kg; assay type: functional, organism-based; parameters: dose 100 mg/kg
Summary of the method: (§1)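 Convulsant (bicuculline, picrotoxin, strychnine or PTZ) given at CD97 as a 0.5% solution. Observed 30 min (45 min for picrotoxin). PI uses ip mouse TD50.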

[2] = system: Mus musculus; test: Inhibition of picrotoxin-induced seizures in mice by ip administration at 55-100 mg/kg (g= Maximum 62.5% protection); assay type: functional, organism-based
Summary of the method: (§2)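 Phase V differentiation in mice: test drug given ip at time of peak therapeutic effect, then the CD₉₇ of each convulsant (picrotoxin, bicuculline, strychnine) given ip as a 0.5% solution; observation 30 min for bicuculline and strychnine, 45 min for picrotoxin. Drug in 30% PEG 400, 0.01 mL/g. ED₅₀ with 95% confidence intervals from ≥3 points in the 10-90% protection range, groups of 6-12 mice.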

[3] = system: Mus musculus; test: Inhibition of seizures induced in mice by a convulsant dose of strychnine through ip administration; f=No protection up to 100 mg/kg; assay type: functional, organism-based; parameters: dose 100 mg/kg; summary of the method: as §1
[4] = system: Mus musculus; test: Median effective dose was evaluated by subcutaneous pentylenetetrazole seizure test through up to 300 mg/kg; g=no protection up to 33 mg/kg; assay type: functional, organism-based
[5] = system: Mus musculus; test: Median Effective dose was evaluated by Maximal electroshock seizure (MES) test in mice by oral administration; assay type: functional
[6] = system: Mus musculus; test: Median Effective dose was evaluated by Subcutaneous pentylenetetrazole seizure test in mice by oral administration; c=No protection up to 300 mg/kg; assay type: functional, organism-based; parameters: dose 300 mg/kg
Summary of the method: (§3)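 Oral dosing in 30% PEG 400: phase IV in mice (0.01 mL/g), phase VI in Sprague-Dawley rats (0.004 mL/g). ED50/TD50 found as in phase II, at the stated time of peak effect. MES current 50 mA in mice, 150 mA in rats. PTZ sc 85 mg/kg in mice, 70 mg/kg in rats. Toxicity by rotorod in mice; positional sense, gait and stance in rats. PI = TD50/ED50.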

[7] = species: Mus musculus; test: Median hypnotic dose was evaluated by loss of righting reflex; assay type: functional
[8] = system: Mus musculus; test: Median lethal dose was evaluated by mortality after 24 hr through ip injection administration; assay type: functional
Summary of the method: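 Mice were dosed ip in 30% PEG 400. Mortality was scored 24 h after injection in groups of eight. The 24-h LD₅₀ was derived as for the ED₅₀/TD₅₀, with 95% confidence intervals.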

[9] = system: Mus musculus; test: […] was evaluated by Neurologic toxicity (rotarod test) in mice by oral administration; assay type: functional; summary of the method: as §3
[10] = species: Mus musculus; test: Time to peak activity was evaluated by Maximal electroshock seizure test in hours; assay type: functional
[11] = system: Mus musculus; test: Time to peak effect in mice was evaluated by Maximal electroshock seizure (MES) test in hours by oral administration; assay type: functional; summary of the method: as §3
[12] = system: Mus musculus; test: Time to peak effect in mice was evaluated by Neurologic toxicity (rotarod test) in hours by oral administration; assay type: functional
Summary of the method: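 Oral dosing in mice in 30% PEG 400 (0.01 mL/g). Neurologic deficit was scored by the rotorod ataxia test, and the time of peak effect was given in hours.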

[13] = system: Mus musculus; test: Time to peak effect in mice was evaluated by Subcutaneous pentylenetetrazole seizure test in hours by oral administration; assay type: functional; summary of the method: as §3
[14] = species: Mus musculus; test: Time to peak toxicity was evaluated by Maximal electroshock seizure test in hours; assay type: functional
[15] = system: Rattus norvegicus; test: Median Effective dose was evaluated by Maximal electroshock seizure (MES) test in Rats by oral administration; assay type: functional
[16] = system: Rattus norvegicus; test: Median Effective dose was evaluated by Subcutaneous pentylenetetrazole seizure test in Rats by oral administration up to 800 mg/kg;d= no protection; assay type: functional, organism-based; parameters: dose 800 mg/kg; summary of the method: as §3
[17] = system: Rattus norvegicus; test: […] was evaluated by […] by oral administration up to 3000 mg/kg; assay type: functional, organism-based; parameters: dose 3000 mg/kg
[18] = system: Rattus norvegicus; test: Time to peak effect in Rats was evaluated by Maximal electroshock seizure (MES) test in hours by oral administration; assay type: functional; summary of the method: as §3
[19] = system: Rattus norvegicus; test: Time to peak effect in Rats was evaluated by Subcutaneous pentylenetetrazole seizure test in hours by oral administration; assay type: functional; summary of the method: as §3
[20] = system: Rattus norvegicus; test: Time to peak effect in Rats was evaluated by Neurologic toxicity (rotarod test) in hours by oral administration; assay type: functional
[21] = system: Mus musculus; test: Inhibition of seizures induced in mice by a convulsant dose of bicuculline through ip administration; assay type: functional; summary of the method: as §2
[22] = system: Mus musculus; test: Inhibition of picrotoxin-induced seizures in mice by ip administration; assay type: functional; summary of the method: as §2
[23] = system: Mus musculus; test: Inhibition of seizures induced in mice by a convulsant dose of strychnine through ip administration; assay type: functional; summary of the method: as §2
[24] = system: Mus musculus; test: Median effective dose was evaluated by Maximal electroshock seizure test through intraperitoneal administration; assay type: functional; settings: ip
Summary of the method: (§4)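 Phase II in mice, ip dosing in 30% PEG 400. Groups of 6-12 mice per dose until at least three points fall in 10-90% protection. […] MES: 50 mA, 0.2 s corneal. scMet: pentylenetetrazol 85 mg/kg sc.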

[25] = system: Mus musculus; test: Median effective dose was evaluated by subcutaneous pentylenetetrazole seizure test through intraperitoneal administration; assay type: functional; summary of the method: as §4
[26] = system: Mus musculus; test: Median Effective dose was evaluated by Subcutaneous pentylenetetrazole seizure test in mice by oral administration; assay type: functional
[27] = system: Mus musculus; test: Median toxic dose was evaluated by […] through intraperitoneal administration; assay type: functional
[28] = system: Rattus norvegicus; test: Median Effective dose was evaluated by Subcutaneous pentylenetetrazole seizure test in Rats by oral administration; assay type: functional
[29] = system: Rattus norvegicus; test: […] was evaluated by Neurologic toxicity (rotarod test) in Rats by oral administration; assay type: functional
[30] = system: Mus musculus; test: Anti-seizure activity was evaluated by Maximal electroshock seizure (MES) test at dose 100 mg/kg after 0.5 hours; +++ denotes antiseizure activity; assay type: functional, organism-based; parameters: dose 100 mg/kg
Summary of the method: (§5)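 Phase I screen in mice: ip injection at 30, 100, 300 and 600 mg/kg in 30% PEG 400 (0.01 mL/g). Test run 0.5 h and 4 h after dosing. 60-Hz AC, 50 mA, via corneal electrodes for 0.2 s. Protection means abolition of hind-leg tonic extension. Scored ++++ to + for activity at 30 to 600 mg/kg.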

[31] = system: Mus musculus; test: Anti-seizure activity was evaluated by Neurologic toxicity (rotarod test) at dose 300 mg/kg after 0.5 hours; ++ denotes antiseizure activity; assay type: functional, organism-based; parameters: dose 300 mg/kg
Summary of the method: (§6)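 Phase I neurotoxicity in mice by rotorod ataxia test. Compound given ip at 30, 100, 300 or 600 mg/kg in 30% PEG 400, read 0.5 h and 4 h after. Scored ++++ to + for toxicity at 30 to 600 mg/kg; - means no toxicity.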

[32] = system: Mus musculus; test: Anti-seizure activity was evaluated by Neurologic toxicity (rotarod test) at dose 600 mg/kg after 4.0 hours; + denotes neurotoxicity; assay type: functional, organism-based; parameters: dose 600 mg/kg; summary of the method: as §6
[33] = system: Mus musculus; test: Anti-seizure activity was evaluated by Subcutaneous pentylenetetrazole seizure test at dose 300 mg/kg after 0.5 hours; ++ denotes antiseizure activity; assay type: functional, organism-based; parameters: dose 300 mg/kg
Summary of the method: (§7)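 Phase I screen in mice: ip dosing at 30, 100, 300 and 600 mg/kg in 30% PEG 400, read 0.5 h and 4 h after. Pentylenetetrazol given sc at CD97 (85 mg/kg). Protection means no clonic spasm of at least 5 s over 30 min. Scored ++++ to + for 30 to 600 mg/kg.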

[34] = species: Rattus norvegicus; test: Protective index (TD50/ED50) was determined against MES induced seizure in rat.; assay type: functional
Summary of the method: as §3, with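 “rats.” for “rats. PTZ sc 85 mg/kg in mice, 70 mg/kg in rats.”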

[35] = species: Rattus norvegicus; test: Protective index (TD50/ED50) was determined against scMet induced seizure in rat.; assay type: functional
Summary of the method: as §3, with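 “rats.” for “rats. PTZ sc 85 mg/kg in mice, 70 mg/kg in rats.”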

[36] = system: Mus musculus; test: Anti-seizure activity was evaluated by Maximal electroshock seizure (MES) test at dose 300 mg/kg after 0.5 hours; ++ denotes antiseizure activity; assay type: functional, organism-based; parameters: dose 300 mg/kg; summary of the method: as §5
[37] = system: Mus musculus; test: Anti-seizure activity was evaluated by Neurologic toxicity (rotarod test) at dose 300 mg/kg after 4.0 hours; ++ denotes antiseizure activity; assay type: functional, organism-based; parameters: dose 300 mg/kg; summary of the method: as §6
[38] = system: Mus musculus; test: Anti-seizure activity was evaluated by Neurologic toxicity (rotarod test) at dose 600 mg/kg after 0.5 hours; + denotes neurotoxicity; assay type: functional, organism-based; parameters: dose 600 mg/kg; summary of the method: as §6
[39] = system: Mus musculus; test: Anti-seizure activity was evaluated by Subcutaneous pentylenetetrazole seizure test at dose 100 mg/kg after 0.5 hours; +++ denotes antiseizure activity; assay type: functional, organism-based; parameters: dose 100 mg/kg; summary of the method: as §7
[40] = system: Mus musculus; test: Anti-seizure activity was evaluated by Subcutaneous pentylenetetrazole seizure test at dose 100 mg/kg after 4.0 hours; +++ denotes antiseizure activity; assay type: functional, organism-based; parameters: dose 100 mg/kg; summary of the method: as §7
[41] = system: Mus musculus; test: Anti-seizure activity was evaluated by Subcutaneous pentylenetetrazole seizure test at dose 600 mg/kg after 0.5 hours; + denotes neurotoxicity; assay type: functional, organism-based; parameters: dose 600 mg/kg; summary of the method: as §7

Row | SMILES | ED50 [5] [mg/kg] | HD50 [7] [mg/kg] | LD50 [8] [mg/kg] | TPE [10] | TPE [11] [h] | TPE [12] [h] | TPE [13] [h] | TPE [14] | ED50 [15] [mg/kg] | TPE [18] [h] | TPE [19] [h] | TPE [20] [h] | ED50 [24] [mg/kg] | ED50 [25] [mg/kg] | TD50 [27] [mg/kg] | Activity [30] | Activity [32] | PI [34] | PI [35] | Activity [38] | other results
1 | O=C1NC(=O)C(c2ccccc2)(c2ccccc2)N1 [PHENYTOIN] | 9 | 178 | 230 | 2 | 2 | 2 | 2 | 2 | 30 | 4 | 4 | 0.5 |  |  |  |  |  |  |  |  | ED50 [1]: inactive; ED50 [2]: Active; ED50 [3]: inactive; ED50 [4]: inactive; ED50 [6]: inactive; TD50 [9]: 87 mg/kg; ED50 [16]: inactive; TD50 [17]: inactive
2 | CCC1(c2ccccc2)C(=O)NC(=O)NC1=O [PHENOBARBITAL] | 20 | 135 | 265 | 1 | 2 | 2 | 2 | 0.5 | 9.1 | 5 | 5 | 0.5 | 22 | 13 | 69 |  |  |  |  |  | ED50 [21]: 38 mg/kg; ED50 [22]: 95 mg/kg; ED50 [23]: 28 mg/kg; ED50 [26]: 13 mg/kg; ED50 [28]: 12 mg/kg; TD50 [29]: 61 mg/kg
3 | O=C(Cc1ccc([N+](=O)[O-])cc1)NS(=O)(=O)C(F)(F)F |  |  |  | 4 |  |  |  | 6 |  |  |  |  | 12 | 20 | 482 | Antiseizure activity | Antiseizure activity | 39 | 24 |  | Activity [31]: Antiseizure activity; Activity [33]: Antiseizure activity
4 | O=C(Cc1ccc(Cl)cc1)NS(=O)(=O)C(F)(F)F |  |  |  | 4 |  |  |  | 4 |  |  |  |  | 7.6 | 49 | 206 |  |  | 27 | 4.2 | Antiseizure activity | Activity [36]: Antiseizure activity; Activity [37]: Antiseizure activity; Activity [39]: Antiseizure activity
5 | O=C(Cc1ccc(Br)cc1)NS(=O)(=O)C(F)(F)F |  |  |  | 4 |  |  |  | 2 |  |  |  |  | 23 | 55 | 291 | Antiseizure activity | Antiseizure activity | 13 | 5.3 | Antiseizure activity | Activity [40]: Antiseizure activity; Activity [41]: Antiseizure activity
